These results are taken from publication PMC4018401 (Journal of Medicinal Chemistry, 2014).

pEC50, pIC50: −log10 of the molar value.

In general, pIC50 refers to the negative decadic logarithm of the IC50, by convention in mol/L. Higher therefore signals a small IC50. Usually pEC50 stands for the negative decadic logarithm of the EC50, by convention in mol/L.

Data set [1] in a line: Microsomal stability, rat and human liver microsomes. The data set is classed as in vitro ADME. The settings on record: rat and human hepatic microsomes.
The nature of another data set: HepG2 cytotoxicity assay. The data set is classed as cell-based. The settings on record: human, HepG2 cells.
The test system of data set [2] is P. yoelii (Kenya strain) infected mice. Nature of the data set: In vivo efficacy against murine malaria. Also on record: species or system Plasmodium yoelii. The conditions noted are these: for times less effective than 7 against murine malaria: relative to compound 7; for in vivo antimalarial activity: P. yoelii in mice, oral. The gist of the method: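 Female CF1 mice infected intravenously with 2.5–5.0 × 105 P. yoelii (Kenya strain) parasitized erythrocytes from a donor; groups of four. Test compound in PEG-400 given by oral gavage once daily for 4 days, starting the day after inoculation; initial doses 0.1–10 mg/kg/day, adjusted if needed. Chloroquine phosphate as positive control. Day-5 parasitemia read from Giemsa smears. Cure means parasite-free 30 days after the last dose; NRD is the dose needed for cure.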

Data set [3] deals with P. falciparum Tm93-C1088 (atovaquone resistant clinical isolate). The data set is described as follows: SYBR Green I parasite growth inhibition, P. falciparum Tm93-C1088. The conditions noted are these: Plasmodium falciparum, 72 h, read-out: EC50 TM93-C1088 (WRAIR). The data set is classed as cell-based. The gist of the method: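 Atovaquone-resistant Thai isolate with cytochrome b Y268S, grown asynchronously in human erythrocytes (RPMI-1640/HEPES/hypoxanthine/Albumax II; 5% O2, 5% CO2, 90% N2). Triplicate 2-fold dilutions, 2% hematocrit, 0.2% starting parasitemia, 72 h at 37 °C. SYBR Green I dye–detergent added for 1 h in the dark at room temperature, fluorescence read at ex 497/em 520 nm. EC50 by nonlinear regression against drug-free wells; at least three determinations.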

In data set [4] the target is T1, P. falciparum cytochrome bc1 complex (Plasmodium falciparum, UniProt Q02768).
T1 sequence (Q02768 1-376): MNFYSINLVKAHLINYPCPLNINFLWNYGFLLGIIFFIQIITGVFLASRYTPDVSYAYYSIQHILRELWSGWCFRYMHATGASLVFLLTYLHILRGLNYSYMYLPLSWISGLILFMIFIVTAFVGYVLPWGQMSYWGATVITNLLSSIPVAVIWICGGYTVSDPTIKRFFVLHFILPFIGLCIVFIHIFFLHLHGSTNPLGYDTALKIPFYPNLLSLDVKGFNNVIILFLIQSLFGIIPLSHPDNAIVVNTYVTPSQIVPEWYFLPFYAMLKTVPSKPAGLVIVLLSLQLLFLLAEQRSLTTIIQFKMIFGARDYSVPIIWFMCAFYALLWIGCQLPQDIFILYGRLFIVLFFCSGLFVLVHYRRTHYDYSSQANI
The data set is described as follows: Inhibition of P. falciparum cytochrome bc1. The class given is biochemical. The gist of the method: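 Cytochrome c reductase assays. P. falciparum mitochondria: stirred cuvette at 35 °C with 100 μM decylubiquinol, 100 μM horse heart cytochrome c, 0.1 mg/mL dodecyl maltoside, 60 mM HEPES pH 7.4, 10 mM malonate, 1.0 mM EDTA, 2.0 mM KCN. Human HEK-293 mitochondria: detergent-solubilised; 50 mM Tricine pH 8.0, 100 mM KCl, 4 mM KCN, 50 μM each substrate. Baseline-subtracted initial rates expressed as fraction of uninhibited control.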

The test system of data set [5] is P. yoelii (Kenya strain) infected mice. The conditions noted are these: side-by-side tests; cited from earlier work.

With `COc1cc2[nH]c(C)c(-c3ccc(Oc4ccc(F)cc4)cc3)c(=O)c2cc1Cl` [Compound 20d, 6-Chloro-3-(4-(4-fluorophenoxy)phenyl)-7-methoxy-2-methylquinolin-4(1H)-one], the “metabolic stability in microsomes” value in data set [1] is reported as “metabolically stable”.

`Cc1[nH]c2ccccc2c(=O)c1-c1ccc(Oc2ccccc2)cc1` [Compound 3, 2-Methyl-3-(4-phenoxyphenyl)quinolin-4(1H)-one]: in the data set “HepG2 cytotoxicity assay”, the pIC50 was under 5.00. As for `COc1cc2[nH]c(C)c(-c3ccc(Oc4ccc(OC(F)(F)F)cc4)nc3)c(=O)c2cc1Cl` [Compound 25a, 6-Chloro-7-methoxy-2-methyl-3-(6-(4-(trifluoromethoxy)phenoxy)pyridin-3-yl)quinolin-4(1H)-one], the pIC50 in “HepG2 cytotoxicity assay” was under 5.00. The “times less effective than 7 against murine malaria” value in data set [2] is recorded as 3–10 times. As to `COc1cc2[nH]c(C)c(-c3ccc(Oc4cccc(OC(F)(F)F)c4)cc3)c(=O)c2cc1Cl` [Compound 20a, 6-Chloro-7-methoxy-2-methyl-3-(4-(3-(trifluoromethoxy)phenoxy)phenyl)quinolin-4(1H)-one], the “in vivo antimalarial activity” value in data set [2] was “ineffective in vivo”. In data set [1], the “metabolic stability in microsomes” value was “metabolically unstable”.

As to `COc1ccc2c(=O)c(-c3ccc(Oc4ccc(OC(F)(F)F)cc4)cc3)c(C)[nH]c2c1` [Compound 6, 7-Methoxy-2-methyl-3-(4-(4-(trifluoromethoxy)phenoxy)phenyl)quinolin-4(1H)-one], in the data set “HepG2 cytotoxicity assay”, the pIC50 was under 5.00. In addition, the “metabolic stability in microsomes” value in data set [1] is recorded as “metabolized at a moderate to intermediate rate”.

Consider `COc1cc2[nH]c(C)c(-c3ccc(Oc4ccc(OC(F)(F)F)cc4)cc3)c(=O)c2cc1Cl` [Compound 7, 6-Chloro-7-methoxy-2-methyl-3-(4-(4-(trifluoromethoxy)phenoxy)phenyl) quinolin-4(1H)-one], for which, in data set [3], the pEC50 is 9.00. Further, the pIC50 in the data set “HepG2 cytotoxicity assay” was under 5.00. Also, the “parasite selectivity (P. falciparum vs human cytochrome bc1)” value in data set [4] is reported as at least 20000 fold. Besides, the “fold more effective than atovaquone against murine malaria” value in data set [5] is listed as 30 fold. Take `COc1cc2[nH]c(C)c(-c3ccc(Oc4ccc(C(F)(F)F)cc4)cc3)c(=O)c2cc1Cl` [Compound 20b, 6-Chloro-7-methoxy-2-methyl-3-(4-(4-(trifluoromethyl)phenoxy)phenyl)quinolin-4(1H)-one]: the “metabolic stability in microsomes” value in data set [1] is listed as “metabolically stable”. `COc1cc2[nH]c(C)c(-c3ccc(Oc4ccc(OC(F)(F)F)cc4)cc3)c(=O)c2cc1F` [Compound 18b, 6-Fluoro-7-methoxy-2-methyl-3-(4-(4-(trifluoromethoxy)phenoxy)phenyl)quinolin-4(1H)-one] had a pIC50 in “HepG2 cytotoxicity assay” of under 5.00. The compound `Cc1[nH]c2ccccc2c(=O)c1-c1ccc(Oc2ccc(OC(F)(F)F)cc2)cc1` [Compound 4, 2-Methyl-3-(4-(4-(trifluoromethoxy)phenoxy)phenyl)quinolin-4(1H)-one] showed a pIC50 in the data set “HepG2 cytotoxicity assay” of under 5.00. Also, in data set [1], the “metabolic stability in microsomes” value is recorded as “no detectable degradation”.

For the compound `O=C1C(O)=C([C@H]2CC[C@H](c3ccc(Cl)cc3)CC2)C(=O)c2ccccc21` [atovaquone, reference compound], the pIC50 in “HepG2 cytotoxicity assay” is under 5.00. Regarding `COc1cc2[nH]c(C)c(-c3ccc(Oc4ccccc4)cc3)c(=O)c2cc1F` [Compound 13, 6-Fluoro-7-methoxy-2-methyl-3-(4-phenoxyphenyl)quinolin-4(1H)-one], the pIC50 in the data set “HepG2 cytotoxicity assay” was under 5.00.

`COc1cc2[nH]c(C)c(-c3cnc(Oc4ccc(OC(F)(F)F)cc4)nc3)c(=O)c2cc1Cl` [Compound 25c, 6-Chloro-7-methoxy-2-methyl-3-(2-(4-(trifluoromethoxy)phenoxy)pyrimidin-5-yl)quinolin-4(1H)-one] gave a pIC50 in “HepG2 cytotoxicity assay” of under 5.00. `CCCCCCCc1c(C)nc2cc(OC)ccc2c1O` [endochin, reference compound] gave a pIC50 in “HepG2 cytotoxicity assay” of under 5.00. Also, the “in vivo antimalarial activity” value in data set [2] is “inactive in vivo”. `COc1cc2[nH]c(C)c(-c3ccc(Oc4ccc(Cl)cc4)cc3)c(=O)c2cc1Cl` [Compound 20c, 6-Chloro-3-(4-(4-chlorophenoxy)phenyl)-7-methoxy-2-methylquinolin-4(1H)-one] had a pIC50 in “HepG2 cytotoxicity assay” of under 5.00. In data set [2], the “times less effective than 7 against murine malaria” value is 3–10 times. Further, in data set [1], the “metabolic stability in microsomes” value is reported as “metabolically stable”. In the data set “HepG2 cytotoxicity assay”, `COc1cc2[nH]c(C)c(-c3ccc(Oc4ccc(OC(F)(F)F)cc4)cn3)c(=O)c2cc1Cl` [Compound 25b, 6-Chloro-7-methoxy-2-methyl-3-(5-(4-(trifluoromethoxy)phenoxy)pyridin-2-yl)quinolin-4(1H)-one] gave a pIC50 of under 5.00. In “HepG2 cytotoxicity assay”, `Cc1[nH]c2ccc(Cl)cc2c(=O)c1-c1ccc(Oc2ccc(OC(F)(F)F)cc2)cc1` [Compound 5, 6-Chloro-2-methyl-3-(4-(4-(trifluoromethoxy)phenoxy)phenyl)quinolin-4(1H)-one] showed a pIC50 of under 5.00. Regarding `Cc1[nH]c2ccc(F)cc2c(=O)c1-c1ccc(Oc2ccc(OC(F)(F)F)cc2)cc1` [Compound 18a, 6-Fluoro-2-methyl-3-(4-(4-(trifluoromethoxy)phenoxy)phenyl)quinolin-4(1H)-one], the pIC50 in “HepG2 cytotoxicity assay” was under 5.00.
